According to ChEMBL document CHEMBL1221191, “Inhibitors of Polo-like kinase reveal roles in spindle-pole maintenance” (Nat Chem Biol, 2006):
Activity calls are given as the source filed them. The rule behind the calls is not given here.

Legend:
[1] = biological target: Serine/threonine-protein kinase PLK1 (Homo sapiens, UniProt P53350)
S2 [2] = experiment: Antimitotic activity against Drosophila melanogaster S2 cells assessed as nucleated microtubule at 20 nM in presence of high speed cytoplasmic supernatant; format: functional, cell-based
Outline: (§1)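 Centrosomes partially purified from Drosophila embryos, some stripped with 1 M KI. Compound (10 or 20 nM; 0.1% DMSO carrier) incubated 20 min at 25 °C with centrosomes or with high-speed embryonic cytoplasmic supernatant, then microtubule nucleation assayed with rhodamine-labelled tubulin. Staining for γ-tubulin, MPM2 epitope, Asp and centrosomin. MPM2 also checked by western blot of treated supernatant.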

S2 [3] = experiment: Antimitotic activity against Drosophila melanogaster S2 cells assessed as loss of gamma-tubulin at 20 nM by immunostaining; format: functional, cell-based
Outline: as §1

S2 [4] = experiment: Antimitotic activity against Drosophila melanogaster S2 cells assessed as loss of MPM2 epitope from centrosome at 20 nM by immunostaining; format: functional, cell-based
Outline: as §1

S2 [5] = experiment: Inhibition of […]-mediated gamma-TuRc recruitment in Drosophila melanogaster S2 cells at 20 nM in presence of high-speed supernatant of syncytial embryo cytoplasam; format: cell-based
Outline: as §1

Drosophila melanogaster = experiment: Inhibition of […]-mediated Asp protein recruitment in Drosophila melanogaster S2 at 20 nM in presence of high-speed supernatant of syncytial embryo cytoplasam
Outline: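 Centrosomes partially purified from D. melanogaster embryos were salt-stripped with 1 M KI. They were then incubated with rhodamine-labeled tubulin and high-speed embryonic cytoplasmic supernatant. The supernatant was pretreated with compound (20 nM) or 0.1% DMSO for 20 min at 25 °C. Preparations were immunostained for centrosomin, γ-tubulin, Asp and the MPM2 phosphoepitope, and microtubule nucleation was scored.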

S2 [6] = experiment: Antimitotic activity against Drosophila melanogaster S2 cells cytosolic extract assessed as loss of MPM2 epitope; format: functional, cell-based
Outline: as §1

[7] = biological target: Cyclin-dependent kinase 2/cyclin E1 (Homo sapiens, UniProt P24941); experiment: Inhibition of CDK2/Cyclin E; format: protein-complex assay
[8] = biological target: Cyclin-dependent kinase 2/cyclin A (Homo sapiens, UniProt P24941); experiment: Inhibition of CDK2/Cyclin A; format: protein-complex assay
[9] = biological target: Cyclin-dependent kinase 1/cyclin B1 (Homo sapiens, UniProt P06493); experiment: Inhibition of CDK1/Cyclin B; format: protein-complex assay
[10] = biological target: Cyclin-dependent kinase 4/cyclin D1 (Homo sapiens, UniProt P11802); experiment: Inhibition of CDK4/Cyclin D1; format: protein-complex assay
Cyclin-dependent kinase 4/cyclin D1, sequence (P11802 whole entry): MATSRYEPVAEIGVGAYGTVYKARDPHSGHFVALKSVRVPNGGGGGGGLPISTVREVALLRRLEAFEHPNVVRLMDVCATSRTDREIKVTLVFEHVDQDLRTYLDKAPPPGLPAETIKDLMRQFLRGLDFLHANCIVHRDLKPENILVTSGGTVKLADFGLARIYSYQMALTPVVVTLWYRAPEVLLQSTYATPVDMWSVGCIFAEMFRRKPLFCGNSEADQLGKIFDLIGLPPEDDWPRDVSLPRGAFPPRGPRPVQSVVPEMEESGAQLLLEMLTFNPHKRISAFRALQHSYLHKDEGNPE
Cyclin-dependent kinase 4/cyclin D1, sequence (P24385 whole entry, further chain): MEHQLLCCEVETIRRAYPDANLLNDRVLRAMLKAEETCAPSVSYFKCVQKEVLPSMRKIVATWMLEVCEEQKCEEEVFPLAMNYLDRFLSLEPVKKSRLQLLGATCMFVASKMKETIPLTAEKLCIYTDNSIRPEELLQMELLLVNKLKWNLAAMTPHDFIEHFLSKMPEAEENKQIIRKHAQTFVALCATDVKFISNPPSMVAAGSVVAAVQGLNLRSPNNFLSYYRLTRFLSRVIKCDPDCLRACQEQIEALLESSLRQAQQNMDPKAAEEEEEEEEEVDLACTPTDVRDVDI

[11] = biological target: Cyclin-dependent kinase 7/ cyclin H (Homo sapiens, UniProt P50613); experiment: Inhibition of CDK7/Cyclin H; format: protein-complex assay
Cyclin-dependent kinase 7/ cyclin H, sequence (P51946 whole entry): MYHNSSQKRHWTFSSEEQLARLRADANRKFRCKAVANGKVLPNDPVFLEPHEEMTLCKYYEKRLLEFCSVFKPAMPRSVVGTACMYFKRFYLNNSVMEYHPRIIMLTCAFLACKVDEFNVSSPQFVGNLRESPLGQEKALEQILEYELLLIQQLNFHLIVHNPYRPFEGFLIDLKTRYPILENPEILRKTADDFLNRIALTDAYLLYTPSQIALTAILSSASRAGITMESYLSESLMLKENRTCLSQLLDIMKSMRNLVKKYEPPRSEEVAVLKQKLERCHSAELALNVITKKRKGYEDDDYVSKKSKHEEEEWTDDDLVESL
Cyclin-dependent kinase 7/ cyclin H, sequence (P50613 whole entry): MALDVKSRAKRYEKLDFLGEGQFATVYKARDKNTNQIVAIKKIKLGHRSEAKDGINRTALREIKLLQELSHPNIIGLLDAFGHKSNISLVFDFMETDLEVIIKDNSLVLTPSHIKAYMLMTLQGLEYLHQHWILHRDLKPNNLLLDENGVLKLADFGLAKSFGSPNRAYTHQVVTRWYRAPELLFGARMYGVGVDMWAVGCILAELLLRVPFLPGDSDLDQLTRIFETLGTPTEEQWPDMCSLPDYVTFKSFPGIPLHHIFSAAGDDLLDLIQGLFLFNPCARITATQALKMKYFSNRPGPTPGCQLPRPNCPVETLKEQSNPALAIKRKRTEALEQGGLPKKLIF

CDK9/cyclin T1 = CDK9/cyclin T1 (Homo sapiens, UniProt P50750); experiment: Inhibition of CDK9/Cyclin T; format: protein-complex assay
[12] = Inhibition of CK2
[13] = Inhibition of CamK2
[14] = Inhibition of MAPK/ERK
[15] = biological target: Protein kinase C alpha type (Homo sapiens, UniProt P17252); experiment: Inhibition of PKCalpha
[16] = biological target: RAC-alpha serine/threonine-protein kinase (Homo sapiens, UniProt P31749); experiment: Inhibition of Akt
RAC-alpha serine/threonine-protein kinase, sequence (P31749 whole entry): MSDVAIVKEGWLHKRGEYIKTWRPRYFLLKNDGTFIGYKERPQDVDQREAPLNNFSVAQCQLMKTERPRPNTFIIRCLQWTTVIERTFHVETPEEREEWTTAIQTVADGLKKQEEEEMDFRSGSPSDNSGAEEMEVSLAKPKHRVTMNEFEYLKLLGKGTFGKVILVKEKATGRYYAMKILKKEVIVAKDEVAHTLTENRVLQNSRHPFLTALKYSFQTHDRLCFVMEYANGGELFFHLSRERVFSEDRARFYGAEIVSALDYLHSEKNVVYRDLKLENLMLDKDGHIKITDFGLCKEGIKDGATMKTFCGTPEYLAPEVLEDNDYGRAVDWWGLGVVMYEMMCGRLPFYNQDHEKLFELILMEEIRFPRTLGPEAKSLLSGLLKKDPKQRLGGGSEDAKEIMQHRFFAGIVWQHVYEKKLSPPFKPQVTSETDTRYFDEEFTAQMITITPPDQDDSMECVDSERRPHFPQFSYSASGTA

[17] = biological target: Tyrosine-protein kinase ABL1 (Homo sapiens, UniProt P00519); experiment: Inhibition of Abl
Tyrosine-protein kinase ABL1, sequence (P00519 whole entry): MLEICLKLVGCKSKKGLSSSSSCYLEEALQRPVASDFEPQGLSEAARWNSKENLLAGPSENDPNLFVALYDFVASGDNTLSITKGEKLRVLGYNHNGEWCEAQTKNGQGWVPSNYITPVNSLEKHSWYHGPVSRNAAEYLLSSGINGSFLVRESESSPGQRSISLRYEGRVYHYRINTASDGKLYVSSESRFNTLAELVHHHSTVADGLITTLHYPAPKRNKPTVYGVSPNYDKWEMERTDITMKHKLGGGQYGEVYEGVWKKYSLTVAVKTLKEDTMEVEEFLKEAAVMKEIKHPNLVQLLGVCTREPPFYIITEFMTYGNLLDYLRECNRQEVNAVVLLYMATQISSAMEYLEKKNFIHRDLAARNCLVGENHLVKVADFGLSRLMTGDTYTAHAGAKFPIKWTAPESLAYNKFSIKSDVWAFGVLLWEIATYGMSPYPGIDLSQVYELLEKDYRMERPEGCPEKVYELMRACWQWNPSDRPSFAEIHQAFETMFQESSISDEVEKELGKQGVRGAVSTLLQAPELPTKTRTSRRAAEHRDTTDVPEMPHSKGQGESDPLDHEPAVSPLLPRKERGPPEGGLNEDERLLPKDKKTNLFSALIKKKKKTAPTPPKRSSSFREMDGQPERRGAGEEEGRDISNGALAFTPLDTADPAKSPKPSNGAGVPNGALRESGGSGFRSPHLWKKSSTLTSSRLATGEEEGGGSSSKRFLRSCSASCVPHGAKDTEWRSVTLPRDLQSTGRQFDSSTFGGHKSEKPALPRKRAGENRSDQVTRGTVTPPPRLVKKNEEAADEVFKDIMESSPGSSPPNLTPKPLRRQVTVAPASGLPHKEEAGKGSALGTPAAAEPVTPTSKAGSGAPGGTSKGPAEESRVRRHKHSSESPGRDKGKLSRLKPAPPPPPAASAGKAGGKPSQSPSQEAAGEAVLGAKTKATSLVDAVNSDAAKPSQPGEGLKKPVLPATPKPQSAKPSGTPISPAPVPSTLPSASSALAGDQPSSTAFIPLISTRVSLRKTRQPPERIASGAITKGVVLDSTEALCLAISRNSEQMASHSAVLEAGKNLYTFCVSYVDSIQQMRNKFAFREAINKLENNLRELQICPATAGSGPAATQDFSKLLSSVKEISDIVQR

[18] = biological target: Glycogen synthase kinase-3 alpha (Homo sapiens, UniProt P49840); experiment: Inhibition of GSK3alpha
Aurora kinase A = Aurora kinase A (Homo sapiens, UniProt O14965); experiment: Inhibition of Aurora A
Aurora kinase A, sequence (O14965 whole entry): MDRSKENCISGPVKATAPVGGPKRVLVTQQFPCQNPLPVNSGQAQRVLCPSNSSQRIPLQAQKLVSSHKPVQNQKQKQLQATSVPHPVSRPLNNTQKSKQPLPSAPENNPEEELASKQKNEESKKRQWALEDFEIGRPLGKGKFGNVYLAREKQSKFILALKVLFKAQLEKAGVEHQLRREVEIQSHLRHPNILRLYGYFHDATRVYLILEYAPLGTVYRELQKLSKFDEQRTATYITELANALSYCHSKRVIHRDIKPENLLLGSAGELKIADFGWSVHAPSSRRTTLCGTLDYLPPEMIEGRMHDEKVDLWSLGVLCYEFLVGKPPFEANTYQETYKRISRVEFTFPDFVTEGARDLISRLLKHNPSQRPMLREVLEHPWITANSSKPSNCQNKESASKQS

[19] = Inhibition of PKA
[20] = Inhibition of P70S6K
[21] = biological target: Mitogen-activated protein kinase 11 (Homo sapiens, UniProt Q15759); experiment: Inhibition of SAPK2
Mitogen-activated protein kinase 11, sequence (Q15759 whole entry): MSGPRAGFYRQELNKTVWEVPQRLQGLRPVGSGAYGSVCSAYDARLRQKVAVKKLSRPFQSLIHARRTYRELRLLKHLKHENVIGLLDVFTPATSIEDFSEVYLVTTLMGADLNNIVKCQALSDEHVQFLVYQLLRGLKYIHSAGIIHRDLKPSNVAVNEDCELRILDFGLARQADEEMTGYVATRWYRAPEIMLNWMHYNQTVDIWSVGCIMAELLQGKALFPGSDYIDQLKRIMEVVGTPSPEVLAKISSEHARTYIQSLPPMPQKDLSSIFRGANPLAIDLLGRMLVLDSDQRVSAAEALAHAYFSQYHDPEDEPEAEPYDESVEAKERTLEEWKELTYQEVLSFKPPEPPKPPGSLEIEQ

A549 = experiment: Cytotoxicity against human A549 cells assessed as mitotic progression after 72 hrs by MTT assay; format: functional, cell-based; conditions: A549, 72 h
HeLa [22] = experiment: Cytotoxicity against human HeLa cells assessed as mitotic progression after 72 hrs by MTT assay; format: functional, cell-based
HT-29 = experiment: Cytotoxicity against human HT-29 cells assessed as mitotic progression after 72 hrs by MTT assay; format: functional, cell-based; conditions: HT-29, 72 h
HeLa [23] = experiment: Antitumor activity against human HeLa cells assessed as shortened mitotic spindles at 10 uM after 24 hrs by immunostaining relative to control; format: functional, cell-based
Outline: (§2)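 HeLa cells treated 24 h with 10 or 25 μM compound or 0.1% DMSO, then fixed and stained for α-tubulin, γ-tubulin and DNA. Spindle length taken as pole-to-pole distance. Microtubule density judged from the immunostained spindles.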

HeLa [24] = experiment: Antitumor activity against human HeLa cells assessed as shortened mitotic spindles at 25 uM after 24 hrs by immunostaining relative to control; format: functional, cell-based
Outline: as §2

HeLa [25] = experiment: Antitumor activity against human HeLa cells assessed as change in kinetochore microtubules density at 25 uM after 24 hrs by immunostaining relative to control; format: functional, cell-based
Outline: as §2

[26] = Antimitotic activity against Drosophila melanogaster S2 cells assessed as bipolar spindles at 10 uM after 24 hrs by immunostaining relative to control; format: functional
Outline: (§3)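 Drosophila S2 cells exposed to 10 μM (24 h, fixed) or 25 μM (added at time 0 to cells already in mitosis) of compound, with 0.1% DMSO control. Fixed cells immunostained for α-tubulin, γ-tubulin and DNA. Live cells expressing GFP-tubulin filmed by spinning-disk confocal time-lapse at 25 ± 1 °C to follow spindle behaviour.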

[27] = biological target: Aurora kinase B (Drosophila melanogaster) (UniProt Q9VKN7); experiment: Inhibition of Aurora B kinase in Drosophila melanogaster assessed as histone H3 phosphorylation at Ser10
S2 [28] = experiment: Antimitotic activity against Drosophila melanogaster S2 cells assessed as collapsed spindles at 25 uM; format: functional, cell-based
Outline: as §3

S2 [29] = experiment: Antimitotic activity against Drosophila melanogaster S2 cells expressing GFP-tubulin assessed as abnormal spindles at 25 uM; format: functional, cell-based
Outline: as §3

S2 [30] = experiment: Antimitotic activity against Drosophila melanogaster S2 cells assessed as nucleated microtubule at 10 nM; format: functional, cell-based
Outline: as §1

S2 [31] = experiment: Antimitotic activity against Drosophila melanogaster S2 cells assessed as nucleated microtubule at 20 nM; format: functional, cell-based
Outline: as §1

S2 [32] = experiment: Inhibition of Plk1 in Drosophila melanogaster S2 cells at 20 nM; format: cell-based
[33] = biological target: Tyrosine-protein kinase CSK (Homo sapiens) (UniProt P41240); experiment: Inhibition of CSK at 100 uM
[34] = biological target: Insulin receptor (Homo sapiens) (UniProt P06213); experiment: Residual activity of IR at 100 uM relative to control
[35] = biological target: Tyrosine-protein kinase Yes (Homo sapiens) (UniProt P07947); experiment: Residual activity of Yes at 100 uM relative to control
[36] = biological target: Serine/threonine-protein kinase Chk1 (Homo sapiens) (UniProt O14757); experiment: Residual activity of Chk1 at 100 uM relative to control
[37] = biological target: Serine/threonine-protein kinase Chk2 (Homo sapiens) (UniProt O96017); experiment: Residual activity of Chk2 at 100 uM relative to control
[38] = biological target: Dual specificity mitogen-activated protein kinase kinase 1 (Homo sapiens) (UniProt Q02750); experiment: Residual activity of MEK1 at 100 uM relative to control
[39] = biological target: Dual specificity mitogen-activated protein kinase kinase 6 (Homo sapiens) (UniProt P52564); experiment: Residual activity of MKK6 at 100 uM relative to control
[40] = biological target: Ribosomal protein S6 kinase alpha-5 (Homo sapiens) (UniProt O75582); experiment: Residual activity of MSK1 at 100 uM relative to control
[41] = biological target: Ribosomal protein S6 kinase alpha-3 (Homo sapiens) (UniProt P51812); experiment: Residual activity of Rsk2 at 100 uM relative to control
[42] = biological target: RAF proto-oncogene serine/threonine-protein kinase (Homo sapiens) (UniProt P04049); experiment: Residual activity of c-RAF at 100 uM relative to control
[43] = biological target: Fibroblast growth factor receptor 3 (Homo sapiens) (UniProt P22607); experiment: Residual activity of FGFR3 at 100 uM relative to control
[44] = biological target: Mitogen-activated protein kinase 12 (Homo sapiens) (UniProt P53778); experiment: Residual activity of SAPK3 at 100 uM relative to control
[45] = biological target: Cyclin-dependent kinase 2/cyclin E1 (Homo sapiens) (UniProt P24864+P24941); experiment: Residual activity of CDK2/E at 100 uM relative to control
[46] = biological target: Insulin-like growth factor 1 receptor (Homo sapiens) (UniProt P08069); experiment: Residual activity of IGF-1R at 100 uM relative to control
[47] = Residual activity of SAPK2b at 100 uM relative to control
[48] = biological target: Inhibitor of nuclear factor kappa-B kinase subunit alpha (Homo sapiens) (UniProt O15111); experiment: Residual activity of IKKalpha at 100 uM relative to control
[49] = biological target: Protein kinase C gamma type (Homo sapiens) (UniProt P05129); experiment: Residual activity of PKCgamma at 100 uM relative to control
[50] = biological target: Protein kinase C beta type (Homo sapiens) (UniProt P05771); experiment: Residual activity of PKCbeta2 at 100 uM relative to control
[51] = biological target: MAP kinase-activated protein kinase 2 (Homo sapiens) (UniProt P49137); experiment: Residual activity of MAPKAP-K2 at 100 uM relative to control
[52] = biological target: Mitogen-activated protein kinase 9 (Homo sapiens) (UniProt P45984); experiment: Residual activity of JNK2alpha2 at 100 uM relative to control
[53] = biological target: Platelet-derived growth factor receptor alpha (Homo sapiens) (UniProt P16234); experiment: Residual activity of PDGFRalpha at 100 uM relative to control
[54] = biological target: Tyrosine-protein kinase CSK (Homo sapiens) (UniProt P41240); experiment: Inhibition of CSK at 100 uM relative to control; values are per cent of control

Serine/threonine-protein kinase PLK1, sequence (P53350 whole entry): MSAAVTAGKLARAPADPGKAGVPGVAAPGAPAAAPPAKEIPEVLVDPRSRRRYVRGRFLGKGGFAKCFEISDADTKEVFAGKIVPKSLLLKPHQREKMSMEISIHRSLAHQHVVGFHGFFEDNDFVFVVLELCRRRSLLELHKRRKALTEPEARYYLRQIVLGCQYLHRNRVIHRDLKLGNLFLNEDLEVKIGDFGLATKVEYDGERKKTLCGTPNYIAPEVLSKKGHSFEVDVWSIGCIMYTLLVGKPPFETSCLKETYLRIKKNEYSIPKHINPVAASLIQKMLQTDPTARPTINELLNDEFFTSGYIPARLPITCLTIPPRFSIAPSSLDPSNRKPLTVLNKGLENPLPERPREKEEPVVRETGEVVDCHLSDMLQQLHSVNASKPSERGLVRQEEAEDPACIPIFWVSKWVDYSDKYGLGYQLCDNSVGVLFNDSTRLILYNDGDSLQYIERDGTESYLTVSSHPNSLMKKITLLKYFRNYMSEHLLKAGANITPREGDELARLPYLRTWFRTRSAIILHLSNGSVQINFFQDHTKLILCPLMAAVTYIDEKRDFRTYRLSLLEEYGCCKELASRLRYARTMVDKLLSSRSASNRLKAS

Compound `Cc1nc(N)sc1-c1ccnc(Nc2ccc(O)cc2)n1` has an IC50 [1] of 25 µM.
For `Cc1nc(C)c(-c2ccnc(Nc3ccc(O)cc3)n2)s1`, the IC50 [1] was 5 µM.
In the case of `CNc1nc(C)c(-c2ccnc(Nc3ccc(O)cc3)n2)s1`, the IC50 [1] is reported as 10 µM.
With `NC(=O)c1sc2c([N+](=O)[O-])cc(SC(F)(F)F)cc2[n+]1[O-]` [CYCLAPOLIN 1] the Activity (S2 [2]) was “inactive”, the Activity (S2 [3]) was “Active” and the Activity (S2 [4]) was “Active”. For the same compound, the inhibition (S2 [5]) was “inactive”, the inhibition (Drosophila melanogaster) was “inactive” and the Activity (S2 [6]) was “Active”. For the same compound, the IC50 [7] was over 100 µM, the IC50 [8] was over 100 µM and the IC50 [9] was over 100 µM. It also gave an IC50 [10] of over 100 µM, an IC50 [11] of over 100 µM and an IC50 (CDK9/cyclin T1) of over 100 µM. The IC50 [12] was over 100 µM, the IC50 [13] was over 100 µM and the IC50 [14] was over 100 µM. For the same compound, the IC50 [15] was over 100 µM, the IC50 [16] was over 100 µM and the IC50 [17] was over 100 µM. The IC50 [18] was over 100 µM, the IC50 (Aurora kinase A) was over 100 µM and the IC50 [19] was over 100 µM. The IC50 [20] was over 100 µM, the IC50 [21] was over 100 µM and the IC50 (A549) was 14 µM. The IC50 (HeLa [22]) was 14 µM, the IC50 (HT-29) was 2.8 µM and the Activity (HeLa [23]) was “Active”. For the same compound, the Activity (HeLa [24]) was “Active”, the Activity (HeLa [25]) was “Active” and the Activity [26] was 80%. For the same compound, the inhibition [27] was “inactive”, the Activity (S2 [28]) was “Active” and the Activity (S2 [29]) was “Active”. For the same compound, the Activity (S2 [30]) was “inactive”, the Activity (S2 [31]) was “Active” and the inhibition (S2 [32]) was “Active”.
`NC(=O)c1sc2c([N+](=O)[O-])cc(C(F)(F)F)cc2[n+]1[O-]` [CYCLAPOLIN 9] showed an IC50 [7] of over 100 µM, an IC50 [8] of over 100 µM and an IC50 [9] of over 100 µM. The IC50 [10] was over 100 µM, the IC50 [11] was over 100 µM and the IC50 (CDK9/cyclin T1) was over 100 µM. It also gave an IC50 [12] of over 100 µM, an IC50 [13] of over 100 µM and an IC50 [14] of over 100 µM. It also gave an IC50 [15] of over 100 µM, an IC50 [16] of over 100 µM and an IC50 [17] of over 100 µM. The IC50 [18] was over 100 µM, the IC50 (Aurora kinase A) was over 100 µM and the IC50 [19] was over 100 µM. The IC50 [20] was over 100 µM, the IC50 [21] was over 100 µM and the IC50 (A549) was 24.8 µM. It also gave an IC50 (HeLa [22]) of 6.6 µM, an IC50 (HT-29) of 7.7 µM and an inhibition [33] of under 50%. For the same compound, the residual activity [34] was 107%, the residual activity [35] was 108% and the residual activity [36] was 111%. The residual activity [37] was 97%, the residual activity [38] was 96% and the residual activity [39] was 88%. The residual activity [40] was 106%, the residual activity [41] was 105% and the residual activity [42] was 108%. For the same compound, the residual activity [43] was 83%, the residual activity [44] was 120% and the residual activity [45] was 88%. For the same compound, the residual activity [46] was 98%, the residual activity [47] was 94% and the residual activity [48] was 115%. It also gave a residual activity [49] of 117%, a residual activity [50] of 82% and a residual activity [51] of 96%. It also gave a residual activity [52] of 106%, a residual activity [53] of 108% and a residual activity [54] of 45%.
With `NNC(=O)c1sc2c([N+](=O)[O-])cc(C(F)(F)F)cc2[n+]1[O-]` [CYCLAPOLIN 10] the IC50 (A549) was 72.1 µM, the IC50 (HeLa [22]) was 53.6 µM and the IC50 (HT-29) was 50.5 µM.
